Columns and labels:
[1] = target: T1, Palmitoleoyl-protein carboxylesterase NOTUM (Homo sapiens, UniProt Q6P988); assay: Inhibition of human recombinant Notum (81 to T451 residues) expressed in HEK293S cells using OPTS as substrate at 10 uM incubated for 40 mins by microplate reader analysis relative to control
T1 sequence (Q6P988 whole entry): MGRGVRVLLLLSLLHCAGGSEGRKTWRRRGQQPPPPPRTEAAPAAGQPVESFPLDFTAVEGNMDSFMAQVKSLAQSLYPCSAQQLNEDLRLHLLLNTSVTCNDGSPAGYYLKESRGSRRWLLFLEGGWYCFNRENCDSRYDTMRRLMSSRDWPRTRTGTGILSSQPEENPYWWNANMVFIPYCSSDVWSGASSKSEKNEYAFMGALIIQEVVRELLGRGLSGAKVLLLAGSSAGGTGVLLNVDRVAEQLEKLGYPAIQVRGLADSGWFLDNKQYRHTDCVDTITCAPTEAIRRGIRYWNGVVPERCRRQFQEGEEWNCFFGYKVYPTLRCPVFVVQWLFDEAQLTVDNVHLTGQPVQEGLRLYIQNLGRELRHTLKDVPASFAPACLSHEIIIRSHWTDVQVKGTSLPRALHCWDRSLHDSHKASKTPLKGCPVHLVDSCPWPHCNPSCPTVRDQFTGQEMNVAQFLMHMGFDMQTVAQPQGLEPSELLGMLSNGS
Summary of the method: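 Biochemical assay with the Notum 81–451 C330S construct and the synthetic fluorescent substrate OPTS.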

[2] = target: T1, Palmitoleoyl-protein carboxylesterase NOTUM; assay: Inhibition of human recombinant Notum (81 to T451 residues) expressed in HEK293S cells using OPTS as substrate incubated for 40 mins by microplate reader analysis
[3] = test system: liver microsomes (Mus musculus); assay: Metabolic stability in mouse liver microsome assessed as intrinsic clearance measured upto 60 mins by LC-MS/MS analysis; conditions: read-out: CLH

Row | SMILES | inhibition at 10 µM [1] [%] | IC50 [2] | microsomal CLint [3] [µL/min/mg]
1 | CC(=O)N(C)c1ccccc1C | 20 |  | 
2 | CC(=O)N1CCc2cc(C#N)ccc21 | 20 |  | 
3 | CCN1CCc2c(Cl)cccc21 | 20 |  | 
4 | O=C1CCC2Cc3ccccc3N12 (racemic) |  |  | 74

Continued, values first:

Row | inhibition at 10 µM [1] [%] | IC50 [2] | microsomal CLint [3] [µL/min/mg] | SMILES
5 | < 20 | Not Active |  | CC(=O)n1cnc2ccccc21
6 | < 20 | Not Active |  | CC(=O)N1CCC(c2ccccc2)C1 (stereo unspecified)
7 | 20 |  |  | CC(=O)n1ncc2ccccc21
8 | 20 |  |  | O=C1CCCN1c1ccccc1
9 | 20 |  |  | CC(=O)N1CCS(=O)(=O)c2ccccc21

— ChEMBL document CHEMBL5346929, “Designed switch from covalent to non-covalent inhibitors of carboxylesterase Notum activity” (Eur J Med Chem, 2023)
